Measurements from ChEMBL document CHEMBL1155213, “Solvent free synthesis of 1,5-disubstituted tetrazoles derived from Baylis Hillman acetates as potential TNF-alpha inhibitors” (2009).

Tests used:
Blood [1] = experiment: Inhibition of LPS-induced TNFalpha production in human whole blood at 10 uM treated 1 hr before LPS challenge measured after 5 hrs by ELISA; assay type: functional
Method in brief: (§1)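 Whole blood aliquots preincubated 1 h at 37 °C with test compound (10 or 100 μM solution) or DMSO vehicle, then stimulated with LPS in PBS (final 1 ng/ml). Incubated a further 5 h at 37 °C, stopped on ice 10 min. Plasma separated by centrifugation (3000 rpm, 10 min, 4 °C), stored at −70 °C. Plasma TNF-α quantified by ELISA.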

Blood [2] = experiment: Inhibition of LPS-induced TNFalpha production in human whole blood at 100 uM treated 1 hr before LPS challenge measured after 5 hrs by ELISA; assay type: functional; method in brief: as §1

| SMILES | inhibition at 10 µM (Blood [1]) [%] | inhibition at 100 µM (Blood [2]) [%] |
| --- | --- | --- |
| COC(=O)/C(=C/c1ccc(OC)cc1)Cn1nnnc1-c1ccncc1 | 8.6 | 12.9 |
| COC(=O)/C(=C/c1ccccc1)Cn1nnnc1-c1ccccc1 | 14.6 | 35.1 |
| COC(=O)/C(=C/c1ccccc1)Cn1nnnc1-c1ccncc1 | 18.2 | 67 |
| COC(=O)/C(=C/c1ccc(OC)cc1)Cn1nnnc1-c1cccnc1 | 5.4 | 30.2 |
| COC(=O)/C(=C/c1ccc(OC)cc1)Cn1nnnc1-c1ccccc1 | 22.2 | 46.3 |
